From ChEMBL document CHEMBL2429834, “Potent histone deacetylase inhibitors derived from 4-(aminomethyl)-N-hydroxybenzamide with high selectivity for the HDAC6 isoform” (J Med Chem, 2013) come the findings set out here.

A value given as a limit tells only on which side of the number the result lay.

One data set deals with T1, Histone deacetylase 7 (Homo sapiens, UniProt Q8WUI4).
T1 sequence (Q8WUI4 whole entry): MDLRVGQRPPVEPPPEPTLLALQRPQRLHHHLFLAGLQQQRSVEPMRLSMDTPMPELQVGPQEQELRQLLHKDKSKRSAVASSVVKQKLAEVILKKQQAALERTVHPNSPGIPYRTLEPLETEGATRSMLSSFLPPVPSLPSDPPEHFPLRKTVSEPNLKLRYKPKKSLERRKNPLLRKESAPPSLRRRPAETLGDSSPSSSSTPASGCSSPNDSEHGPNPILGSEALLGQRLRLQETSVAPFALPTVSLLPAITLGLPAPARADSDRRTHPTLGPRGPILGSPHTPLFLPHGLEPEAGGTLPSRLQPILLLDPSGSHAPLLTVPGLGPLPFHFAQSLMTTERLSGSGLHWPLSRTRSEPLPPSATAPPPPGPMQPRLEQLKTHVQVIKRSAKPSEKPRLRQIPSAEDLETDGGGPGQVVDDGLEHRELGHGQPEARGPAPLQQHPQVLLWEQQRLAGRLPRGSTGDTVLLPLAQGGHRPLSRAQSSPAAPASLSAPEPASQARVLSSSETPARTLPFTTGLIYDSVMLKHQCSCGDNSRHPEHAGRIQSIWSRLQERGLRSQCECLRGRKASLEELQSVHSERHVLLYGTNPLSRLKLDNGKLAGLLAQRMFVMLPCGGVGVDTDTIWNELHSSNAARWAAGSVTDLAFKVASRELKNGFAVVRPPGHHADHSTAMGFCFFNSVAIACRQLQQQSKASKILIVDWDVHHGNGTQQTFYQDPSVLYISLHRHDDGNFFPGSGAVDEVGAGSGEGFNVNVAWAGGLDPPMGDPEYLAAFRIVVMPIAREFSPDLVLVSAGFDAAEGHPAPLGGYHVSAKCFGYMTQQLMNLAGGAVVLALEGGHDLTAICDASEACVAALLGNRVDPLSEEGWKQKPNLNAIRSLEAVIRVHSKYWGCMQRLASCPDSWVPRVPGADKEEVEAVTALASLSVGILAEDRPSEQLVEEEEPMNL
The data set can be described thus: Inhibition of N-terminal GST-tagged recombinant human HDAC7 (518) expressed in baculovirus using acetyl-Lys(trifluoroacetyl)-AMC as substrate after 1 hr by fluorescence plate reader analysis.

Data set [1] addresses T2, Polyamine deacetylase HDAC10 (Homo sapiens, UniProt Q969S8).
T2 sequence (Q969S8 whole entry): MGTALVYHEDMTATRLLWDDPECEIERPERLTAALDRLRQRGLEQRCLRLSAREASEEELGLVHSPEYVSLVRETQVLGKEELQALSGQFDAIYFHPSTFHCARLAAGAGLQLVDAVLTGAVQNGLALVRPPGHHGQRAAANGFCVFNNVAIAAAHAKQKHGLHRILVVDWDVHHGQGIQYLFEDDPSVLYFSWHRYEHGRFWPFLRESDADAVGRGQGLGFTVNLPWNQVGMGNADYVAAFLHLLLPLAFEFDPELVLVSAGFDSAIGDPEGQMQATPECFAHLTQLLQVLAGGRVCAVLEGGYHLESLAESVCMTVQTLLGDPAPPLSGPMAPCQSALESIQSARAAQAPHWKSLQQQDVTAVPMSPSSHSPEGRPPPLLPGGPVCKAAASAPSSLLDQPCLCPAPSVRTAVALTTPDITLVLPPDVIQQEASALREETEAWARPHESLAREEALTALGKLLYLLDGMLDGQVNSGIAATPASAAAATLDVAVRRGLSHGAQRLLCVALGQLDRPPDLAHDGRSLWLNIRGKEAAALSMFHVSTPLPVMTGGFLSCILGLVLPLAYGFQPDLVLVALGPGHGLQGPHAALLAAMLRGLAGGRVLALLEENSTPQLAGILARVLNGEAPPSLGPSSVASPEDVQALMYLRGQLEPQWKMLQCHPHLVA
The data set can be described thus: Inhibition of N-terminal GST-tagged recombinant human HDAC10 (1 to 481) expressed in baculovirus using Arg-His-Lys-Lys (Ac) as substrate after 1 hr by fluorescence plate reader analysis.

A short description of data set [2]: Selectivity ratio of IC50 for HDAC1/2 in human HeLa cell nuclear extract to IC50 for N-terminal GST-tagged recombinant HDAC6 (unknown origin). Format: cell-based. The gist of the method: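 HDAC6 leg: 1 nM GST-HDAC6 with 8 μM Ac-Arg-Gly-Lys(Ac)-AMC. Nuclear-extract leg: 30 μg/mL HeLa nuclear extract (mainly HDAC1/2) with 20 μM of the same substrate in 50 mM Tris-Cl, 137 mM NaCl, 2.7 mM KCl, 1 mM MgCl2, pH 8.0.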

For a further data set, the target named is Histone deacetylase 1 (Homo sapiens, UniProt Q13547). The data set can be described thus: Inhibition of full length GST-tagged recombinant human HDAC1 expressed in baculovirus using Arg-His-Lys-Lys (Ac) as substrate after 2 hrs by fluorescence plate reader analysis.
Another data set has as its target Histone deacetylase 3 (Homo sapiens, UniProt O15379). The data set can be described thus: Inhibition of full length C-terminal His6x-tagged recombinant human HDAC3 expressed in baculovirus using Arg-His-Lys-Lys (Ac) as substrate after 2 hrs by fluorescence plate reader analysis.
In another data set the target is Histone deacetylase 4 (Homo sapiens, UniProt P56524). The data set can be described thus: Inhibition of N-terminal GST-tagged recombinant human HDAC4 (627 to 1085) expressed in baculovirus using acetyl-Lys(trifluoroacetyl)-AMC as substrate after 2 hrs by fluorescence plate reader analysis.
The nature of data set [3]: Kinetic solubility of the compound in potassium phosphate buffer at pH 6.8 by turbidometric analysis. Format: physicochemical. Conditions: read-out: Kinetic_solubility.

Chain of Histone deacetylase 4 (P56524 whole entry): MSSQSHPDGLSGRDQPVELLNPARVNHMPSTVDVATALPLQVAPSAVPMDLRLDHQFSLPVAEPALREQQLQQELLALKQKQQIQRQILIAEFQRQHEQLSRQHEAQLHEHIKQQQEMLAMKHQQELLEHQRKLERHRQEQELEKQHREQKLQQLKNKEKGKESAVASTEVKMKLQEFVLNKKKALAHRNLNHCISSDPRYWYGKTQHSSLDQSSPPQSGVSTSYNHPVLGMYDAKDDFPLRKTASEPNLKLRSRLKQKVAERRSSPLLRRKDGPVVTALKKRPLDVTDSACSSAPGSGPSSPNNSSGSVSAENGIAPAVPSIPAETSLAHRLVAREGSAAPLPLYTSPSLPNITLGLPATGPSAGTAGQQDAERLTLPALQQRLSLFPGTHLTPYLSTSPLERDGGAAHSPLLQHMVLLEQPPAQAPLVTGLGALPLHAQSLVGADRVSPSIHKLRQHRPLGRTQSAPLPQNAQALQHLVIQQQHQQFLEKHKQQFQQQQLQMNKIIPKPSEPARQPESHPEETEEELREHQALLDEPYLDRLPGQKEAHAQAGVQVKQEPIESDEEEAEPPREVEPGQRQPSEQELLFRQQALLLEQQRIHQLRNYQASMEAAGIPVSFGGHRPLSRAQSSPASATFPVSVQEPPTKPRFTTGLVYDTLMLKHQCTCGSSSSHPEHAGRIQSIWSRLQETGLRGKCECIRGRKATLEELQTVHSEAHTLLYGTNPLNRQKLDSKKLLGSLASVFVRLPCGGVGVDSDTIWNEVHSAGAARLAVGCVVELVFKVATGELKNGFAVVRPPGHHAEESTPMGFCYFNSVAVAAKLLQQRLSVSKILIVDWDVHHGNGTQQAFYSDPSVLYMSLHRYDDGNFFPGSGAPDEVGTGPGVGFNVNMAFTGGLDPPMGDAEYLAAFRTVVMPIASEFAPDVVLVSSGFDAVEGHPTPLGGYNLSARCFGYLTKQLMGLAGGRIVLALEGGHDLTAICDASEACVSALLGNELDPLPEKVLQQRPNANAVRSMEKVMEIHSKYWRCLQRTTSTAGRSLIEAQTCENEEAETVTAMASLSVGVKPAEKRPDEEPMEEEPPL
Chain of Histone deacetylase 1 (Q13547 whole entry): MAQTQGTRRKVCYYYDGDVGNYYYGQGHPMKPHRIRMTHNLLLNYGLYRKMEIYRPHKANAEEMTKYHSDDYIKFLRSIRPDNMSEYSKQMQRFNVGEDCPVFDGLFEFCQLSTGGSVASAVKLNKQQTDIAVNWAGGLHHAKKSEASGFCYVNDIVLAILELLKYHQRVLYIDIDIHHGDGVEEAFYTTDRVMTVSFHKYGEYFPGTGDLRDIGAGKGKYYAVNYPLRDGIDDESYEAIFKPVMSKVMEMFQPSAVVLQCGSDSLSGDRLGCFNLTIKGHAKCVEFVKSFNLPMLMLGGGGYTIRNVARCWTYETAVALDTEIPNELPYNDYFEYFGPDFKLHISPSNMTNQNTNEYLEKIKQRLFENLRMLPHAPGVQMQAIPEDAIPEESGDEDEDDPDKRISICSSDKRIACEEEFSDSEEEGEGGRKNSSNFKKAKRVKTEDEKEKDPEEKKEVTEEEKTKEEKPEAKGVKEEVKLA
Chain of Histone deacetylase 3 (O15379 whole entry): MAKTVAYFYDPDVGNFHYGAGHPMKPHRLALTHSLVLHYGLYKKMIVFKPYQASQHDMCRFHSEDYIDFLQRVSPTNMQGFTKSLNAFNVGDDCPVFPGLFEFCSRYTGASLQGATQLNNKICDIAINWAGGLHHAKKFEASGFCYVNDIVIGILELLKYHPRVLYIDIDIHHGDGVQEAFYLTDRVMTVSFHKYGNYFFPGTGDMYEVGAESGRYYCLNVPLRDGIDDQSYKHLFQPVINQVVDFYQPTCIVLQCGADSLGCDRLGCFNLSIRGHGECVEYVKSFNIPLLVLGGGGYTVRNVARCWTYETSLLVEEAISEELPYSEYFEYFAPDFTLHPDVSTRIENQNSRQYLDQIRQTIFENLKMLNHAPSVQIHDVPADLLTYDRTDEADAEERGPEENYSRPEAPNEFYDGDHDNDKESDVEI

Regarding `CC(C)(C)C(=O)N1CCc2cc(C(=O)NO)ccc2C1`, the IC50 (at Histone deacetylase 7; in data set [1]; at Histone deacetylase 1; at Histone deacetylase 3; at Histone deacetylase 4) was > 50 µM in each case. Also, the Ratio IC50 in data set [2] turned out to be 1500. Besides, the solubility kinetic in data set [3] is > 200 µM.

Consider `Cn1cccc1C(=O)N1Cc2ccc(C(=O)NO)cc2C1`, for which the IC50 (on Histone deacetylase 7; in data set [1]; at Histone deacetylase 1; at Histone deacetylase 3; on Histone deacetylase 4) was > 50 µM each time. Further, in data set [2], the Ratio IC50 is 690. The solubility kinetic in data set [3] was > 200 µM.

As to `Cn1cccc1C(=O)N1CCCc2cc(C(=O)NO)ccc2C1`, the IC50 (on Histone deacetylase 7; in data set [1]; at Histone deacetylase 1; at Histone deacetylase 3; at Histone deacetylase 4) was > 50 µM each time. The Ratio IC50 in data set [2] is > 380. The solubility kinetic in data set [3] was > 200 µM.

For the compound `Cn1cccc1C(=O)N1CCc2cc(C(=O)NO)ccc2C1`, the IC50 (as a rule, the concentration needed to halve the response being measured) on Histone deacetylase 7 is > 50 µM; in data set [1] it was > 50 µM; on Histone deacetylase 1, 45 µM; at Histone deacetylase 3, 46 µM; at Histone deacetylase 4, > 50 µM. For the same compound, the Ratio IC50 in data set [2] came out at 500. Further, the solubility kinetic in data set [3] was > 200 µM.

Regarding `CC(C)(C)C(=O)N1Cc2ccc(C(=O)NO)cc2C1`, the IC50 (on Histone deacetylase 7; in data set [1]; at Histone deacetylase 1; on Histone deacetylase 3; on Histone deacetylase 4) was > 50 µM in each case. In addition, in data set [2], the Ratio IC50 turned out to be 340. In data set [3], the solubility kinetic was > 200 µM.

Turning to `Cn1cccc1C(=O)NCc1ccc(C(=O)NO)cc1`, the IC50 at Histone deacetylase 7 amounted to 4.6 µM; in data set [1], 3.7 µM; at Histone deacetylase 1, 5.8 µM; at Histone deacetylase 3, 4.5 µM; at Histone deacetylase 4, 15 µM. The Ratio IC50 in data set [2] was 115. Also, the solubility kinetic in data set [3] was > 200 µM.
